Source: PubChem BioAssay
UCH37 inh – human UCH37 deubiquitinating enzyme inhibition. actives 0.33% (n = 330,000). purified proteasome/UCH37, Ub-AMC cleavage fluorescence. AID 588478. inhibition, % (no concentration beside the values);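 active means mean inhibition over replicate wells above about 20%, limit read from the data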;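 further: 0% = compound-free wells with enzyme and 100% = wells lacking proteasome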
Target sequence (Q9Y5K5 whole entry, looked up): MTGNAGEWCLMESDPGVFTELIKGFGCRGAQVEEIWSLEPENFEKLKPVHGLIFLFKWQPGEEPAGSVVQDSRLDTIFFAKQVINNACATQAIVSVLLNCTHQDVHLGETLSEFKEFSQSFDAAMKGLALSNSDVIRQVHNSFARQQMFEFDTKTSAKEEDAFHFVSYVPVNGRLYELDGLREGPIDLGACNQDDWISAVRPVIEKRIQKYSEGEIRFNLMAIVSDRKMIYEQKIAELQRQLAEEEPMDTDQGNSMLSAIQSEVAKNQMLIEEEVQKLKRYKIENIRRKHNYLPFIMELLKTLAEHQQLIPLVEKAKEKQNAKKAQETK
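Material: human UCH37 enzyme supplied as purified proteasome complex / Amount: 0.15 nM proteasome as dispensed / Buffer or medium: pH 7.4 Tris-HCl (50 mM) with ovalbumin, ATP-MgCl2, DTT / Times: preincubation 30 min, reaction 25 min, room temperature / Technique: AMC fluorescence from Ub-AMC cleavage, excitation 355 nm, emission 460 nm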
UBC13 inh – blocks human UBC13 polyubiquitin chain formation | P61088 | TR-FRET | inhibition, % at 20 µM | actives 0.47% (n = 330,000) | AID 485273; in the data active means inhibition above about 45%, passing the limit was not always enough
Target sequence (P61088 whole entry, looked up): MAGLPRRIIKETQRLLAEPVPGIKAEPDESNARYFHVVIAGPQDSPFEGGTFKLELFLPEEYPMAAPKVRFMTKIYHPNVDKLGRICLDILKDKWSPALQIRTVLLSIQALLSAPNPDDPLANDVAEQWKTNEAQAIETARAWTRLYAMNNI
MEKK3 PB1 HTS – raises or lowers MEK5 binding to the human MEKK3 PB1 domain; bead-based flow cytometry, Alexa488-MEK5 binding to MEKK3; actives lie on both sides; 0 = blocked by unlabeled MEK5, 100 = vehicle; Q99759; actives 1.4% (n = 290,000); binding response (% of control), % at 10 µM; AID 1529;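 active means binding response more than 3 SD above or below the average of its plate-row segment, actives on both sides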;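 further: Alexa488 bead fluorescence after subtracting the streptavidin-only scavenger bead signal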
Apaf-1 inh – inhibitors of human Apaf-1 apoptosome | actives 0.71% (n = 330,000) | reconstituted apoptosome caspase-3 activity, DEVD-Rh110 fluorescence | O14727 | inhibition, % at 20 µM; active means inhibition of at least 40% at 20 µM;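 further: plate controls were DMSO wells for no effect and DEVD-CHO caspase inhibitor wells for full effect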
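System – cell-free apoptosome with Apaf-1, procaspase-3 and caspase-9 · Buffer or medium – pH 7.5 Hepes buffer with CHAPS, BSA, DTT · Also added – cytochrome c with DEVD-Rh110 · Times – 30 min compound preincubation, 50 min activation, room temperature · Technique – Rh110 fluorescence intensity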
MEKK2 WT-MEK5 – raises or lowers MEK5 binding to wildtype human MEKK2 PB1 domain; Q9Y2U5; bead flow cytometry, Alexa488-MEK5 binding to MEKK2 WT; actives lie on both sides; binding response (% of control), % at 10 µM; actives 1.1% (n = 290,000); AID 1531; in the data active means binding response below about 67% or above about 130%
MEKK2mut PB1 HTS – signal of MEK5 binding to mutant human MEKK2 PB1 domain; bead flow cytometry, Alexa488-MEK5 binding to MEKK2 mutant; percent response, % at 10 µM; actives 0.35% (n = 290,000); AID 1530; in the data active means percent response above about 24%, passing the limit was not always enough
MEKK2wt confirm – raises or lowers MEK5 binding to wildtype human MEKK2, retest; shares compounds with MEKK3 PB1 HTS; bead flow cytometry, Alexa488-MEK5 binding to MEKK2 WT; actives lie on both sides; binding response (% of control), % at 10 µM; actives 2.4% (n = 5,900); in the data active means binding response below about 16% or above about 210%; inactive means in between
MEKK2mut-MEK5 – signal of MEK5 binding to mutant human MEKK2, retest. shares compounds with MEKK3 PB1 HTS. bead flow cytometry, Alexa488-MEK5 binding to MEKK2 mutant. percent response, % at 10 µM. actives 2% (n = 5,900); in the data active means percent response mostly above about 71%, no sharp cut-off; inactive means mostly below about 38%;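 further: higher means compound restores mutant binding toward wildtype level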
MEKK3 confirm – MEKK3-MEK5 PB1 inhibition, single concentration confirmation | shares compounds with MEKK3 PB1 HTS | bead flow cytometry, Alexa488-MEK5 binding to MEKK3; hits give low values | binding response (% of control), % at 10 µM | actives 1.8% (n = 5,900) | AID 1894;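 active means binding response below 72% of control, or above a set upper limit, though filed actives all read lower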;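 further: 100% = DMSO only wells and 0% = binding blocked by excess unlabeled MEK5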
Starred values were filed as active, the others as inactive; / = no result shown; ! = a repeat was not active; [ ] = another dose, or the depositor's remark. Sampled rows, rich in hits. Any-hit rate of the full collection: about 3%.

SMILES | UCH37 inh | UBC13 inh | MEKK3 PB1 HTS | Apaf-1 inh | MEKK2 WT-MEK5 | MEKK2mut PB1 HTS | MEKK2wt confirm | MEKK2mut-MEK5 | MEKK3 confirm
COc1cc(O)c(C(CC(=O)N2CCCC(C)C2)c2ccc3c(c2)OCO3)c(OC)c1 (stereo not given) | -1.5 | -0.3 | 121.0 | 15.9 | 142.0* | 2.0 | 104.0 | 1.0 | 98.0
CCC/C=C1/CCCOC(C(=O)NCCNCCO)(C(F)(F)F)C1 (stereo not given) | 2.9 | 0.6 | 71.0*[inhibitor] | 6.3 | 81.0 | -7.0 | 97.0 | 3.0 | 97.0
CCc1nnc(NN=Cc2cc(C)c(C)cc2C)n1N | 3.7 | / | / | / | / | / | / | / | /
COc1ccc(C(O)(C(=O)NNc2ccc(C)cc2)c2cccs2)cc1 (stereo not given) | 2.0 | -8.1 | 122.0* | 12.7 | 115.0 | 5.0 | 101.0 | -1.0 | 106.0
Cc1cc(C)n(C(=O)CN(C)S(=O)(=O)c2ccc([N+](=O)[O-])cc2)n1 | 2.3 | 3.2 | 104.0 | 1.6 | 102.0 | 7.0 | / | / | /
Cc1ccc(NC(=O)Cn2nc(-c3ccccc3)nc2-c2ccccc2)c(C)c1 | -1.8 | -7.9 | 150.0* | 2.5 | 108.0 | 1.0 | 105.0 | 7.0 | 104.0
COc1ccc(CCNC(=O)CCN2C(=O)COc3ccc(C)cc32)cc1OC | 0.7 | 5.7 | 105.0 | -10.4 | 107.0 | 8.0 | / | / | /
CN(C)CCN(C(=O)c1ccc(S(=O)(=O)N(C)c2ccccc2)cc1)c1nc2cc3c(cc2s1)OCO3 | 2.7 | 2.3 | 104.0 | 16.8 | 126.0 | 17.0 | / | / | /
C=CCn1cnc2c(nnn2-c2ccc(C)c(C)c2)c1=O | 5.7 | 20.1 | 2.0*[inhibitor] | -22.1 | 1.0*[inhibitor] | -72.0 | 97.0 | -5.0 | 101.0
C#CCOCCOCCOCCNc1nc(N2CCOCC2)nc(N2CCN(C(=O)[C@H]([C@@H](C)CC)n3cc([C@@H](N)CO)nn3)CC2)n1 | 2.5 | -0.5 | 107.0 | -10.1 | 106.0 | 8.0 | / | / | /
Cn1c(=O)c2ncn(CC(=O)N/N=C/c3ccco3)c2n(C)c1=O | / | -13.4 | 140.0* | -3.2 | 108.0 | 0.0 | 110.0 | 2.0 | 101.0
Cn1c(=O)[nH]c(=O)c2c1nc(OC(=O)c1ccccc1)n2CC(O)COc1ccc(F)cc1 (stereo not given) | 1.5 | / | 108.0 | / | 105.0 | 6.0 | / | / | /
c1ccc2c(c1)OC(CCCN1CCCCC1)c1ccccc1S2 (stereo not given) | 3.6 | 26.9 | 106.0 | 19.4 | 141.0* | 27.0* | 138.0 | 21.0 | 107.0
O=C(c1ccc(Cl)c(Cl)c1)N1CCC(=O)N(C(COCc2ccc(Cl)cc2)Cc2ccccc2)CC1 (stereo not given) | -0.1 | -1.6 | 102.0 | 17.8 | 96.0 | -4.0 | / | / | /
COc1cc(/C=C/c2cc(C(=O)O)c3ccccc3n2)ccc1OC(F)F | -127.6 | 21.0 | 105.0 | -7.3 | 106.0 | 1.0 | / | / | /
C#CCOCCOCCOCCNc1nc(N2CCN(C(=O)[C@H]([C@@H](C)CC)n3cc(CCCN=C(N)N)nn3)CC2)nc(N2CCN(C(=O)[C@H](CCCCN)n3cc(CC(C)O)nn3)CC2)n1 (stereo not given in full) | -2.9 | 2.9 | / | -3.6 | / | / | / | / | /
COc1ccc(C(=O)N2CCN(Cc3ccccc3[N+](=O)[O-])CC2)cc1 | 2.1 | -2.4 | 111.0 | 4.7 | 115.0 | 20.0 | / | / | /
Cc1cccc(Nc2c(F)c(F)c(F)c(F)c2C(=O)O)c1 | 0.9 | -1.3 | 100.0 | -3.8 | 106.0 | 3.0 | / | / | /
CCN(CC)CCNC(=O)c1ccc(NC(=O)C2CCN(c3ncnc4sc(C)c(C)c34)CC2)cc1 | 2.8 | 8.9 | 105.0 | 8.6 | 147.0* | 16.0 | -5.0*[inhibitor] | 9.0 | 90.0
CCOC(=O)C1=C(C)Nc2ccccc2S1 | 7.3 | -6.3 | 97.0 | -24.4 | 92.0 | 0.0 | / | / | /
CCOC(=O)CSC1=N/C(=C\c2cc(OC)c(OC)c(OC)c2)C(=O)N1C | -7.1 | 15.0 | 153.0* | -2.2 | 106.0 | 1.0 | 97.0 | -8.0 | 101.0
Cc1cc2cc(CNC(=O)c3ccco3)ccc2n1C | 1.6 | -19.2 | 97.0 | -3.3 | 96.0 | 1.0 | / | / | /
CCCCOC(=O)c1ccc(NC(=O)c2ccccc2OC)cc1 | 2.1 | 4.4 | 136.0* | 11.7 | 118.0 | 2.0 | 103.0 | 2.0 | 106.0
O=C(c1cccs1)N(Cc1cccc(F)c1)C1CCS(=O)(=O)C1 (stereo not given) | -3.1 | 0.4 | 99.0 | -11.2 | 100.0 | 2.0 | / | / | /
CCOC(=O)CSc1ncnc2c1sc1nc(N3CCOCC3)c3c(c12)CCCC3 | -23.1 | 10.4 | 82.0*[inhibitor] | 16.8 | 93.0 | -12.0 | 98.0 | -1.0 | 104.0
SMILES | UCH37 inh | UBC13 inh | MEKK3 PB1 HTS | Apaf-1 inh | MEKK2 WT-MEK5 | MEKK2mut PB1 HTS | MEKK2wt confirm | MEKK2mut-MEK5 | MEKK3 confirm
Cc1ccc(-n2nc(C)c3c(C)c(CCC(=O)Nc4ccc(CN5CCCC5)cc4)c(C)nc32)cc1 | / | 38.1 | 108.0 | 39.3 | 191.0* | 34.0 | 177.0 | 30.0 | 106.0
CCCCOC(=O)c1ccc(NC(=O)C(=O)NCc2ccco2)cc1 | 0.6 | -1.9 | 136.0* | -7.9 | 110.0 | 0.0 | 88.0 | -13.0 | 91.0
CC(=O)Nc1nc(C)c(C(C)=O)s1 | 4.4 | -3.5 | 2.0*[inhibitor] | -2.3 | 3.0*[inhibitor] | -16.0 | 106.0 | 8.0 | 105.0
CNS(=O)(=O)c1cccc(C(=O)OCC(=O)N2CCN(C(=O)c3ccco3)CC2)c1 | 0.4 | 6.3 | / | -12.7 | / | / | / | / | /
C(=Nn1cnnc1)c1ccc(OCc2ccccc2)cc1 | 0.6 | / | / | / | / | / | / | / | /
COc1ccc(-c2nc(C(=O)NCCCN3CCOCC3)cc3c2[nH]c2ccccc23)cc1OC | -109.7 | 30.3 | 105.0 | 33.0 | 137.0* | 15.0 | 150.0 | 24.0 | 110.0
CC(C)(C)NC(=O)NC(=O)COC(=O)Cc1coc2ccc3ccccc3c12 | 3.4 | 27.0 | 143.0* | 22.1 | 112.0 | 1.0 | 95.0 | -3.0 | 97.0
Cc1ccc(-n2cc(CN(C)Cc3ncc[nH]3)c(-c3cccc(C)c3)n2)cc1 | 2.5 | 11.3 | 106.0 | 24.2 | 119.0 | 6.0 | / | / | /
C(=C\c1nc(-c2cccnc2)no1)/c1ccccc1 | 0.4 | 11.9 | 3.0*[inhibitor] | -23.4 | 6.0*[inhibitor] | -46.0 | 98.0 | -1.0 | 99.0
Cc1oc2ccccc2c1CNC(=O)N(C)C | 2.7 | 1.9 | 99.0 | -13.8 | 98.0 | -5.0 | / | / | /
C/C(Cn1nnc2ccccc21)=N\OC(=O)c1ccccc1C | / | 5.5 | 138.0* | -5.3 | 104.0 | 1.0 | 106.0 | 6.0 | 106.0
